# Activity calls are given as the source filed them. The calls are words filed in the database; no cut-off is given here.
# How the values were obtained:
# [1] = molecular target: T1, Growth factor receptor-bound protein 2 (Homo sapiens, UniProt P62993); experiment: Binding affinity to Grb2-SH2 domain (unknown origin) expressed in Escherichia coli […] after 2 hrs by fluorescence polarization assay
# [2] = Drug uptake in human HeLa cells assessed as cytosolic entry efficiency measured as fluorescence at 5 uM incubated for 2 hrs by flow cytometry relative to CPP9 (100%); type: ADME, cell-based
# Outline: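 HeLa cells seeded 24 h earlier, given 5 μM naphthofluorescein-labelled peptide in DMEM with 1% or 10% FBS, 37 °C, 2 h. Cells DPBS-washed, trypsinized, flow cytometry with 633-nm excitation, APC channel, 10,000 live-cell events gated. Signal read as cytosolic entry because NF is non-fluorescent in acidic compartments; mean ± SD of three independent experiments, relative to CPP9 (100%).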
# [3] = molecular target: Dual specificity mitogen-activated protein kinase kinase; MEK1/2 (Homo sapiens) (UniProt P36507+Q02750); experiment: Inhibition of MEK phosphorylation in EGF-stimulated human MDA-MB-468 cells incubated for 2 hrs followed by 10 mins EGF stimulation by Western blotting analysis
# Outline: (§1)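 MDA-MB-468 cells grown to ~80% confluence, serum-starved 20 h, then given peptide at the indicated concentrations in serum-free medium for 2 h. EGF (50 ng/mL final) added for 10 min. Lysis in RIPA with protease/phosphatase inhibitors and 5 mM EDTA; ~20 μg protein run on 10% SDS-PAGE. Blots probed for phospho- and total MEK and ERK1/2, GAPDH loading control.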
# [4] = Metabolic stability of the compound in human MDA-MB-468 cells assessed as protein-tyrosine phosphatase-mediated endogenous dephosphorylation incubated for 2 hrs; type: ADME, cell-based; conditions: mda-mb-468, 2 h
# MDA-MB-468 = experiment: Effect on intracellular MEK expression in EGF-stimulated human MDA-MB-468 cells incubated for 2 hrs followed by 10 mins EGF stimulation by Western blotting analysis; type: functional, cell-based
# Outline: as §1
# [5] = molecular target: Mitogen-activated protein kinase; ERK1/ERK2 (Homo sapiens) (UniProt P27361+P28482); experiment: Inhibition of ERK1/2 phosphorylation in EGF-stimulated human MDA-MB-468 cells incubated for 2 hrs followed by 10 mins EGF stimulation by Western blotting analysis
# Outline: as §1
# [6] = molecular target: T1, Growth factor receptor-bound protein 2; experiment: Binding affinity to Grb2-SH2 domain (unknown origin) expressed in Escherichia coli […] after 1 hr by fluorescence polarization assay; conditions: in the assay text read “after 2 hrs” for “after 1 hr”
# Outline: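 GST-Grb2 SH2 domain expressed in E. coli BL21(DE3), glutathione-Sepharose purified. […] IC50 from four-parameter logistic fit of FP versus peptide concentration, three sets of experiments.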
# Chain of Dual specificity mitogen-activated protein kinase kinase; MEK1/2 (Homo sapiens) (P36507 whole entry, looked up): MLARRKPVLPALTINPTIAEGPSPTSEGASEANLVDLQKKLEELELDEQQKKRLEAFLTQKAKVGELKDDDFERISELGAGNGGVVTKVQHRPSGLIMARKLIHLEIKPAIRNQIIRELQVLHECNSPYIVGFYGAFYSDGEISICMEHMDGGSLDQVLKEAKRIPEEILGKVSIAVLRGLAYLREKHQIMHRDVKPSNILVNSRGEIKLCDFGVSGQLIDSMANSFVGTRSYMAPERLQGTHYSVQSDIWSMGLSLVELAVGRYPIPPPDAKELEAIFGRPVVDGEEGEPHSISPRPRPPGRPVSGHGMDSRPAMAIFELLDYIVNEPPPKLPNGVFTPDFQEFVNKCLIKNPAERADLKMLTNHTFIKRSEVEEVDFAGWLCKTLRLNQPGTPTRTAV
# Chain of Dual specificity mitogen-activated protein kinase kinase; MEK1/2 (Homo sapiens) (Q02750 whole entry, looked up): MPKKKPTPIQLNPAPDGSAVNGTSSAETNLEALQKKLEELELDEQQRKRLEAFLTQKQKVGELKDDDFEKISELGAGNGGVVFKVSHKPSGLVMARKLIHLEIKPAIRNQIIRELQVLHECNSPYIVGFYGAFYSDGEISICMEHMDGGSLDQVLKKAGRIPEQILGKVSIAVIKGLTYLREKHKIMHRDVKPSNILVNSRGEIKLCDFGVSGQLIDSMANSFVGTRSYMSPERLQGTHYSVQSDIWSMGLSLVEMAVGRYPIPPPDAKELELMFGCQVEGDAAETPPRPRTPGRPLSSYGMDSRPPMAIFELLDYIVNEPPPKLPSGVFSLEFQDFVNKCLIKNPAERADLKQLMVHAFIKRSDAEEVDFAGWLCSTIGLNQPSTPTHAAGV
# Chain of Mitogen-activated protein kinase; ERK1/ERK2 (Homo sapiens) (P27361 whole entry, looked up): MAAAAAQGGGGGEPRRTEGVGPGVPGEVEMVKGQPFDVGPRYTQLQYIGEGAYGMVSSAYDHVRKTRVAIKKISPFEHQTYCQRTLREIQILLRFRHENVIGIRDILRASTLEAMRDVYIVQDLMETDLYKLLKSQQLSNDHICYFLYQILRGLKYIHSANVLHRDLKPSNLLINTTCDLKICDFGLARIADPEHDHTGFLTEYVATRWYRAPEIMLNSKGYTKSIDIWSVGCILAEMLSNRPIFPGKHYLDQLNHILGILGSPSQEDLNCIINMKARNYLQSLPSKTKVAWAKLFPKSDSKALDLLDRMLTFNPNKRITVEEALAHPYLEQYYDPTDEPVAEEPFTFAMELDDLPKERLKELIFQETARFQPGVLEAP
# Chain of Mitogen-activated protein kinase; ERK1/ERK2 (Homo sapiens) (P28482 whole entry, looked up): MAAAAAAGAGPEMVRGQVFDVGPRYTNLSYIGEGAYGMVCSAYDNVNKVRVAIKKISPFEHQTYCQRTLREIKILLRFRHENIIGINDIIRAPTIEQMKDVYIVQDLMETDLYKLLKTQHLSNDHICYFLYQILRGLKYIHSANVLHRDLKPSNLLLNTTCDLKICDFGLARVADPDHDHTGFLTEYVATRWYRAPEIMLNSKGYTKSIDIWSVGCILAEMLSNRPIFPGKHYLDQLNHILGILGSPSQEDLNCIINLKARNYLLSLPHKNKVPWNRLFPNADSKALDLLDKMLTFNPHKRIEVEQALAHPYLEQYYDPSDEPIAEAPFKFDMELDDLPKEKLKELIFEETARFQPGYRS
IC50 [1],RFU [2],inhibition [3],Stabilty [4],inhibition [5],IC50 [6],SMILES,Activity (MDA-MB-468)
> 10000 nM,34%,inactive,,,,CC(C)[C@@H]1NC(=O)[C@H](Cc2ccc(O)cc2)NC(=O)[C@H](CCCNC(=N)N)NC(=O)[C@H](CCCNC(=N)N)NC(=O)[C@@H]2CCCN2C(=O)[C@H]2CCCN2C(=O)[C@@H](CCCNC(=N)N)NC(=O)[C@H](Cc2ccc3ccccc3c2)NC(=O)[C@H](Cc2ccccc2)NC(=O)[C@H](CC(=O)NCCOCCOCC(=O)N[C@@H](CCCCNC(=O)c2ccc3c(c2)C(=O)OC32c3ccc4cc(O)ccc4c3Oc3c2ccc2cc(O)ccc32)C(N)=O)NC1=O,
,49%,Active,Unstable,inactive,400 nM,CC(C)[C@@H]1NC(=O)[C@H](Cc2ccc(OP(=O)(O)O)cc2)NC(=O)[C@H](CCCNC(=N)N)NC(=O)[C@H](CCCNC(=N)N)NC(=O)[C@@H]2CCCN2C(=O)[C@H]2CCCN2C(=O)[C@@H](CCCNC(=N)N)NC(=O)[C@H](Cc2ccc3ccccc3c2)NC(=O)[C@H](Cc2ccccc2)NC(=O)[C@H](CC(=O)NCCOCCOCC(=O)N[C@@H](CCCCNC(=O)c2ccc3c(c2)C(=O)OC32c3ccc4cc(O)ccc4c3Oc3c2ccc2cc(O)ccc32)C(N)=O)NC1=O,inactive
100 nM,2%,inactive,,,,CC(C)[C@@H]1NC(=O)[C@H](Cc2ccc(OP(=O)(O)O)cc2)NC(=O)[C@H](CCCNC(=N)N)NC(=O)[C@H](CCCNC(=N)N)NC(=O)[C@@H]2CCCN2C(=O)[C@H]2CCCN2C(=O)[C@@H](C)NC(=O)[C@H](C)NC(=O)[C@H](Cc2ccccc2)NC(=O)[C@H](CC(=O)NCCOCCOCC(=O)N[C@@H](CCCCNC(=O)c2ccc3c(c2)C(=O)OC32c3ccc4cc(O)ccc4c3Oc3c2ccc2cc(O)ccc32)C(N)=O)NC1=O,
,22%,,,,,C[C@@H]1NC(=O)[C@H](C)NC(=O)[C@H](Cc2ccccc2)NC(=O)[C@H](CCCNC(=N)N)NC(=O)[C@H](CCCNC(=N)N)NC(=O)[C@@H]2CCCN2C(=O)[C@H]2CCCN2C(=O)[C@H](CCCNC(=N)N)NC(=O)[C@H](Cc2ccc3ccccc3c2)NC(=O)[C@H](Cc2ccccc2)NC(=O)[C@H](C)NC(=O)[C@H](C)NC(=O)[C@H](CCC(=O)NCCOCCOCC(=O)N[C@@H](CCCCNC(=O)c2ccc3c(c2)C(=O)OC32c3ccc4cc(O)ccc4c3Oc3c2ccc2cc(O)ccc32)C(N)=O)NC(=O)[C@H](C)NC1=O,
,94%,,,,,C[C@@H]1NC(=O)[C@H](CCC(=O)NCCOCCOCC(=O)N[C@@H](CCCCNC(=O)c2ccc3c(c2)C(=O)OC32c3ccc4cc(O)ccc4c3Oc3c2ccc2cc(O)ccc32)C(N)=O)NC(=O)[C@H](Cc2ccccc2)NC(=O)[C@H](CCCNC(=N)N)NC(=O)[C@H](CCCNC(=N)N)NC(=O)[C@@H]2CCCN2C(=O)[C@H]2CCCN2C(=O)[C@@H](CCCNC(=N)N)NC(=O)[C@H](Cc2ccc3ccccc3c2)NC(=O)[C@H](Cc2ccccc2)NC1=O,
,5.7%,,,,,C[C@@H]1NC(=O)[C@H](C)NC(=O)[C@H](Cc2ccc3ccccc3c2)NC(=O)[C@H](CCCNC(=N)N)NC(=O)[C@H](CCCNC(=N)N)NC(=O)[C@@H]2CCCN2C(=O)[C@H]2CCCN2C(=O)[C@H](CCCNC(=N)N)NC(=O)[C@H](CCCNC(=N)N)NC(=O)[C@H](Cc2ccccc2)NC(=O)[C@H](C)NC(=O)[C@H](C)NC(=O)[C@H](CCC(=O)NCCOCCOCC(=O)N[C@@H](CCCCNC(=O)c2ccc3c(c2)C(=O)OC32c3ccc4cc(O)ccc4c3Oc3c2ccc2cc(O)ccc32)C(N)=O)NC(=O)[C@H](C)NC1=O,
